Assay outcomes as filed in PubChem.
Only some compounds are listed: those with a hit (about 2% of all), similar ones and a draw of the others.
SIAE inh = human SIAE inhibition, primary screen; AID 1053197; inhibition, % at 9.66 µM; SIAE FP-Rh probe binding, fluorescence polarization; hit rate 0.69% among 370,000;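 active = inhibition above a cutoff: mean of compounds within the control limits plus 3 SD of those, cut at about 17% in these data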
PAD4 inh = blocks human protein arginine deiminase 4. Q9UM07. recombinant PAD4, RCA probe fluorescence polarization. hit rate 0.41% among 330,000. AID 485272. inhibition, % at 6.36 µM;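 active = percent inhibition above a cutoff equal to the mean of all tested compounds plus 3 SD, cut at about 15% in these data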
Target sequence (Q9UM07 whole entry, looked up): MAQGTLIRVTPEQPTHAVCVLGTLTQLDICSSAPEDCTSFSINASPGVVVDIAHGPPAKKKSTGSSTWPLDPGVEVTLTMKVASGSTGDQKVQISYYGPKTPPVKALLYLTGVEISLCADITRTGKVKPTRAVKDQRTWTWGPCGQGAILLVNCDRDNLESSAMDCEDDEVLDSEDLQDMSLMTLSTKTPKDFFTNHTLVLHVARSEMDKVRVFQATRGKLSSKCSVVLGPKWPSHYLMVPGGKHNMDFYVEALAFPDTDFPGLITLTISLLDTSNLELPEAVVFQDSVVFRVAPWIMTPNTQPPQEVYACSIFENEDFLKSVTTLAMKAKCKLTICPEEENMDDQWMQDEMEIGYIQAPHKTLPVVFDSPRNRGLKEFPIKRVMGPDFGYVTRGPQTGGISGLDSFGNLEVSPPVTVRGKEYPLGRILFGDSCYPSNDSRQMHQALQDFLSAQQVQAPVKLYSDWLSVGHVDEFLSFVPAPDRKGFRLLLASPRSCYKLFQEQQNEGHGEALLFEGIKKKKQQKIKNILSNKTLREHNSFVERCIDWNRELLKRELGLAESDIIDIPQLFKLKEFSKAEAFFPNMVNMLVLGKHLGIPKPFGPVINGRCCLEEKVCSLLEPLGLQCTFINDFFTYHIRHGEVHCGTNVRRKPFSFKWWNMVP
TDP2 absorb = TDP2 (human) inhibition, absorbance primary screen; O95551; hit rate 0.34% among 370,000; inhibition, % at 12.8 µM; recombinant TDP2, T5PNP hydrolysis, p-nitrophenol absorbance 415 nm;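 active = inhibition above the mean of all tested compounds plus 3 SD, set per campaign, cut at about 25% in these data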
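System – recombinant human TDP2 · Quantity – TDP2 enzyme at 120 nM final · Doses – single concentration, 12.8 µM nominal, with 1% DMSO · Incubation – 2 h at 37 °C · Measured by – epi absorbance of p-nitrophenol freed from T5PNP by hydrolysis · Read-out – % inhibition relative to enzyme-containing and enzyme-free wells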
TCR CD3 inh = blocks the human TCR-CD3 interaction | TAMRA-labeled TCR probe fluorescence, biochemical | inhibition, % at 9.4 µM | hit rate 0.37% among 360,000 | AID 651800; in the data active = inhibition above about 19%;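 also: recombinant mutant TCR 2C K166C tagged with TAMRA read by polarization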
mABHD4 FP = ABHD4 (mouse) inhibition, primary FP screen. purified mABHD4, FP-Rh probe fluorescence polarization. inhibition, % at 8.92 µM. hit rate 0.54% among 370,000. AID 720543;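 active = inhibition exceeding the mean over every tested compound plus 3 SD, cut at about 30% in these data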
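Test system: mABHD4 protein | Buffer or medium: HEPES pH 7.0 buffer, 150 mM NaCl, 0.01% Pluronic F-127 | Probe or stimulus: FP-Rh fluorescent activity-based probe, added after compound pre-incubation | Timing: Pre-incubation 45 min, probe exposure 60 min, at 25 °C | Technique: Fluorescence polarization, excitation 525 nm, emission 598 nm, BODIPY TMR filters | Repeats: Single well per compound (singlicate)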
HTRA1 inhibitor = blocks human HTRA1 serine peptidase. Q92743. recombinant HTRA1, FP-rhodamine activity-based probe, fluorescence polarization. inhibition, % at 5.96 µM. hit rate 0.5% among 340,000. AID 504803; in the data active = inhibition above about 36%
PAD4 confirm = PAD4 (human) inhibition, confirmed; shares compounds with PAD4 inh; recombinant PAD4, RCA probe fluorescence polarization; AID 488796; hit rate 28% among 1,200; inhibition, % at 6.36 µM;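 active = mean inhibition across replicates above the hit cutoff set by the earlier primary screen, cut at about 15% in these data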;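 also: inhibitors block active-site labeling by the probe so polarization falls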
Hits are given with their value; - = inactive; . = no result shown.

SMILES | SIAE inh | PAD4 inh | TDP2 absorb | TCR CD3 inh | mABHD4 FP | HTRA1 inhibitor | PAD4 confirm
O=C(O)CN1C(=O)/C(=C\c2cccc(OCc3ccc(Cl)cc3)c2)SC1=S | - | - | - | - | - | - | .
CC(OC(=O)c1cc(S(=O)(=O)N(C)C)ccc1N1CCCC1)C(=O)NCc1ccccc1 (centres undefined) | - | - | - | - | - | - | .
CCOc1cc(/C=C2/C(=O)N(c3ccccc3)N=C2C)ccc1OC(=O)c1cccs1 | . | 53.6 | . | . | . | - | -
Cc1ccc(CNC(=O)c2ccc(C)c(S(=O)(=O)N3CCCCC3)c2)cc1 | - | 105 | - | - | - | - | -
COc1ccc(Cn2c(NC(=O)c3ccccc3)nc(Cc3ccccc3)c2-c2ccccc2)cc1 | - | . | - | . | - | . | .
CCc1ccc(CN2CCC(Oc3ccc(C(=O)NCc4ccccn4)cc3)CC2)o1 | - | - | - | - | - | - | .
CN(CCc1ccccc1)C(=O)c1ccc2c(c1)ncn2C1CCCCC1 | - | . | - | . | - | . | .
CN(C)CCN(Cc1ccccc1)c1ccccn1 | - | 73 | - | - | - | - | -
Clc1ccc(C2=C3CCCCn4c(-c5ccccc5)c[n+](c43)C2)cc1 | - | - | - | - | - | - | .
Cc1ccc2c(c1)-c1c(ssc1=S)C(C)(C)N2C(=O)CSc1nncn1C | - | 17 | - | - | - | - | 22
CCCCCCC/C=C(\C)[C@@H](O)[C@@H](C)C(=O)N1CCC[C@@H]1C(=O)O | - | . | - | . | - | . | .
O=[N+]([O-])c1c(Nc2ccc(O)cc2)cc(Cl)c2nonc12 | - | 21.8 | - | - | - | - | -
O=C(O)CCC(=O)c1ccc(-c2ccccc2)cc1 | - | 172.2 | - | - | - | - | 15.9
Cc1noc(COc2ccccc2OCC(N)=O)n1 | - | - | - | - | - | . | .
COc1c(OC2OC(C(=O)O)C(O)C(O)C2O)cc(O)c2c(=O)cc(-c3ccccc3)oc12 (centres undefined) | - | - | - | - | - | - | .
Oc1cccc(C(Nc2nccs2)c2ccc3cccnc3c2O)c1 (centres undefined) | - | - | - | - | - | - | .
Cc1ccnc2nc(C(=O)OCC(=O)Nc3ccc4c(c3)OCCO4)nn12 | - | - | - | - | - | - | .
CN(C)c1cc(Nc2ccc(O)cc2)c([N+](=O)[O-])c2nonc12 | - | - | - | - | - | - | .
Nn1c(SCC(=O)NC2CCCCC2)nnc1-c1cc(-c2ccc(Cl)cc2)n[nH]1 | - | . | - | . | - | . | .
CCN(CC)C(=O)CC[C@H]1CC[C@]2(CCCN(Cc3ccccn3)C2)O1 | - | . | - | . | - | . | .
Cc1cc(C)c2c(c1)-c1c(ssc1=S)C(C)(C)N2C(=O)CSc1nncn1C | - | 34 | - | - | - | - | 32
CC1Cc2ccccc2N1C(=O)CSc1nn2c(=O)c(C(C)(C)C)nnc2s1 (centres undefined) | - | 15 | - | - | - | - | -
C=CCn1c(NC)cc(=O)n(C)c1=O | - | 20.5 | - | - | - | - | -
O=S(=O)(c1cccs1)N1CN(Cc2ccco2)c2nc3ccccc3nc21 | - | 76.6 | - | - | - | - | -
Clc1cccc(-c2ccc(C=Nc3ccc(N4CCOCC4)cc3)o2)c1 | - | 19 | - | - | - | - | -
SMILES | SIAE inh | PAD4 inh | TDP2 absorb | TCR CD3 inh | mABHD4 FP | HTRA1 inhibitor | PAD4 confirm
CC(=O)NC(c1cccs1)c1cc([N+](=O)[O-])c2cccnc2c1O (centres undefined) | - | 25.5 | - | - | - | - | -
CCOc1cc(N2CCOCC2)c(OCC)cc1NC(=O)C(C)C | - | - | - | - | - | - | .
CCc1nnc(N/N=C/c2c(C)[nH]c3ccccc23)n1N | - | 30 | 59 | - | - | - | -
O=C1NC2=C(CCc3ccccc32)C(c2ccccc2)N1 (centres undefined) | - | 27 | - | - | - | - | -
Fc1ccccc1C1CC(c2ccco2)=Nc2ccccc2S1 (centres undefined) | - | 19 | - | - | - | - | -
S=C(Nc1ccc(Cl)cc1)OC1CCC12CCC(c1ccccc1)CC2 (centres undefined) | - | . | - | . | - | . | .
C[C@@H]1COc2cc(Br)ccc2S(=O)(=O)N1Cc1cn(CCC2OCCCO2)nn1 | - | . | - | . | - | . | .
O=C(OCn1ncc(Cl)c(Cl)c1=O)c1cccc(C(F)(F)F)c1 | . | 32 | . | . | . | - | 20
O=C(O)c1cccc(CN2C(=O)c3ccccc3C2=O)c1 | - | - | - | - | - | - | .
O=C(NCCO)c1ccc2nc(-c3ccco3)c(-c3ccco3)nc2c1 | 20 | 30 | 47 | 26 | 42 | - | -
CC1=CC(C)(C)N2C(=O)C3(C(C#N)=C(N)OC4=C3C(=O)CC(C)(C)C4)c3c(C)c(C)cc1c32 (centres undefined) | - | 40 | - | - | - | - | -
COc1ccc(NC(=O)Nc2cc(C)cc(C)c2)cn1 | - | - | - | - | - | - | .
CCOc1ccc(OCC(=O)OCc2csc(CC(=O)Nc3ccccc3C)n2)cc1 | - | - | - | - | - | - | .
CC(C)c1cn(CC[C@@H]2CC[C@H](NS(=O)(=O)c3ccc(F)cc3)[C@@H](CO)O2)nn1 | - | . | - | - | - | . | .
COc1ccc(OC)c(-c2csc(NC(=O)Cc3cccs3)n2)c1 | - | - | - | - | - | - | .
Cc1cccc2c1NC(C)CC2C (centres undefined) | - | 15.4 | - | - | - | - | -
O=c1oc(Nc2ccccc2Cl)nc2ccccc12 | - | . | - | - | - | - | .
CCN(CC)S(=O)(=O)c1ccc(N=NC2=C(O)CCCC2=O)cc1 | - | 168 | - | - | - | - | -
CC1(OC(=O)C2CCCC2)C(=O)C=C2C=C(c3ccsc3)N(CCc3ccccn3)C=C2C1=O (centres undefined) | - | 19 | - | - | - | - | -
Cc1cc(NC(=O)CCC(=O)N(c2ccccc2)C(C(=O)NC2CCCC2)c2ccccc2F)no1 (centres undefined) | - | 19.0 | - | - | - | - | -
Cc1ccc(-n2c(N)c(C#N)c(-c3ccccc3)c(C#N)c2=O)cc1 | - | - | - | - | - | - | .
CC(C)CN1C(=O)[C@@]2(CC(=O)N(C)C2c2ccccc2)c2cc(-n3cc(CCc4ccccc4)nn3)ccc21 (some centres undefined) | - | . | - | . | - | . | .
O=C(NCCN1CCOCC1)c1ccccc1Cl | - | . | - | - | - | - | .
CCCc1nn(C)c2c1C(c1ccncc1)C(C#N)=C(N)O2 (centres undefined) | - | - | - | - | - | - | .
O=C1C(SCCO)=C(SCCO)C(=O)c2ccccc21 | - | 68 | 78 | - | - | - | 39
COC(=O)c1ccc(C(=O)OC)c(NC(=O)COc2ccccc2OC)c1 | - | 16 | - | - | - | - | 18
CCOC(=O)C1=C(C)NC(C)=C(C(=O)OC)C1c1ccco1 (centres undefined) | - | - | - | - | - | - | .
